Reference: the array DNA melting data of Ke et al. (doi:10.1101/2024.01.08.574731)

Assays:
[1] = folding enthalpy; higher = less favourable; fluorescence melt of hairpins on a sequencing array, two-state fit; conditions: sodium 0.088 M
Outline: (§1)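 Two-state fits, bootstrapped, provided melting temperature and folding enthalpy from Cy3 fluorescence normalised to pre-quench Cy3 and to control constructs. Library hairpins with annealed Cy3 and quencher oligos were imaged on a sequenced MiSeq flow cell in 50 mM Na-HEPES pH 8.0, 25 mM NaCl, at 2.5 °C intervals up to 60 °C. Four replicates were combined with inverse-variance weighting. A 9.35 °C upward shift was applied to fitted temperatures to match UV melts.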

[2] = melting temperature; fluorescence melt of hairpins on a sequencing array, two-state fit, raised by 9.35 °C to match UV melts; conditions: sodium 0.088 M
Outline: as §1

Sequence | folding enthalpy [1] [kcal/mol] | Tm [2] [°C]
GTATGCGCGAAAGCGTAC (((..(((....)))))) | -9.22 | 31.3
GTTTCACGAAAGTGTAAC (((.(((....))).))) | -24.6 | 44.7
GCGAATCGAAAGATCGC (((.(((....)))))) | -31.2 | 57.3
GCTTAGCGAAAGCCACGC ((.(.((....)).).)) | -8.56 | 22.5
GTCGCAGGAAACTGTGAC (((.(((....))).))) | -42.4 | 53.9
GATCCATGCGTGGATC ((((((....)))))) | -35.8 | 56.8
GATATGGGAAACCGTATC ((((.((....)).)))) | -32 | 43
GCCGCCGAAAGGCGCGGC ((((((....)))..))) | -11.2 | 69.3
GTCATCGGAAACGATGAC (((((((....))))))) | -40 | 67.8
GGAAGAGGAAACTCTTTC (.(((((....))))).) | -27 | 37.3
GCGGAGCGAAAGCACAGC ((.(.((....)).).)) | -17.4 | 58
GCGTCGCGAAAGCGTAGC ((..(((....)))..)) | -20.8 | 58.6
GATCGTGAGAACGATC ((((((....)))))) | -31.5 | 59.3
GAGAGCGAAAGCTGTCTC ((((((....)))..))) | -20.3 | 51.1
GTATGAGGAAACCCATAC (((((.(....).))))) | -30.3 | 35.3
GATCCACACGTGGATC ((((((....)))))) | -35.1 | 59
GACGAGCGAAAGCTGTC (((.(((....)))))) | -32.3 | 53
GACATGCCGAAAGGCGTC (((..(((....)))))) | -11.1 | 41.2
GACACGGGAAACCGTGCC (.(((((....))))).) | -13.8 | 48.4

Sequence | folding enthalpy [1] [kcal/mol] | Tm [2] [°C]
GGTGTCCCGAAAGGGACC (((..(((....)))))) | -9.51 | 49.5
GTCCATGGAAACACGGAC ((((.((....)).)))) | -25 | 42.1
GGAGACGAAAGTCCTTCC ((((((....)))..))) | -21.1 | 42.6
GGCACCGAAAGGTACGCC ((((((....)))..))) | -27.3 | 51.4
GTAACACGAAAGTGGTAC (((.(((....))).))) | -41.3 | 55.1
GTGTGAGGAAACTCACAC (((((((....))))))) | -49.1 | 63.4
GCCCAGCGAAAGCACGGC (((..((....))..))) | -18.4 | 52.1
GTCACAGGAAACTGTGAC (((((((....))))))) | -42.3 | 66.8
GCCAACGAAAGTTAAGGC ((((((....)))..))) | -25.6 | 45.8
GTTGGCGAAAGCCTGAAC ((((((....)))..))) | -8.07 | 30.9
GGTCACGAAAGTGAAACC ((((((....)))..))) | -17.9 | 41.4
GCGGAGCGAAAGCTGGGC ((..(((....)))..)) | -7.98 | 43.2
GAGTTCGGAAACGAACTC (((((((....))))))) | -39.4 | 67.3
GAACGAGGAAACTCGCTC ((.((((....)))).)) | -20.5 | 38.9
GCATCGCGAAAGCGGCGC ((..(((....)))..)) | -21.2 | 57.3
GAGGGGACGAAAGTCCTC (((..(((....)))))) | -8.85 | 41.2
GGTTACGAAAGTATGACC ((((((....)))..))) | -15.1 | 30.4
GCGGGCGAAAGCCGACGC ((((((....)))..))) | -19.9 | 61.9
AAACCGAAAGGTTT (((((....))))) | -20.7 | 52.8
